Measurements taken from ChEMBL document CHEMBL1122463, “2,3-dihydro-3-(1-pyrryl)spiro[benzofuran-2,4'-piperidine]s and 2,3-dihydro-3-(1-pyrryl)spiro[benzofuran-2,3'-pyrrolidine]s: novel antihypertensive agents” (1983).
Several values for one entry are separate records, joined by “and”; a condition that tells them apart may be missing. Equal entries are not always repeated.

Tests used:
Canis familiaris [1] = assay: Mean arterial BP before administration at a dose of 10 mg/kg iv.; type: functional, Canis lupus familiaris
Canis familiaris [2] = assay: Hemodynamic effect in sinoaortic- deafferented hypertensive dog measured as mean arterial BP after 60 min of 5 mg/kg dose; type: functional, Canis lupus familiaris
Canis familiaris [3] = assay: Hemodynamic effect in sinoaortic- deafferented hypertensive dog measured as cardiac output after 5 min of 10 mg/kg
Canis familiaris [4] = assay: Hemodynamic effect in sinoaortic- deafferented hypertensive dog measured as left ventricular pressure after 30 min of 10 mg/kg
Canis familiaris [5] = assay: Mean arterial BP after administration at a dose of 10 mg/kg iv.; type: functional, Canis lupus familiaris
Canis familiaris [6] = assay: Hemodynamic effect in sinoaortic- deafferented hypertensive dog measured as cardiac output after 0 min of 10 mg/kg
Rattus norvegicus [7] = species on record: Rattus norvegicus; assay: hypotensive activity in renal hypertensive rats by using tail-cuff method measured as initial BP; type: functional, Blood
In short: (§1)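 Renal hypertension (modified Grollman) was made in male Sprague-Dawley rats under pentobarbital sodium 50 mg/kg ip. The right kidney was removed, and silk sutures around both poles of the left kidney constricted the parenchyma. After 3 weeks of stabilization, rats with systolic BP >150 mmHg were used. Compounds were given orally. Systolic BP was measured by tail-cuff predose and at the stated day/h after dosing.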

Canis familiaris [8] = assay: Hemodynamic effect in sinoaortic- deafferented hypertensive dog measured as cardiac output after 60 min of 10 mg/kg
Canis familiaris [9] = assay: Hemodynamic effect in sinoaortic- deafferented hypertensive dog measured as heart rate after 0 min of 5 mg/kg dose; type: functional, Canis lupus familiaris
Canis familiaris [10] = assay: Hemodynamic effect in sinoaortic- deafferented hypertensive dog measured as mean arterial BP after 5 min of 5 mg/kg dose; type: functional, Canis lupus familiaris
Canis familiaris [11] = assay: effect of compound at a dose of 10 mg/kg iv, on standard cardiovascular in anesthetized normotensive dogs before administration of norepinephrine.; type: functional, Canis lupus familiaris, Heart
In short: (§2)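 Bilateral vagotomy was performed. BP was recorded via a femoral artery, with iv dosing via a femoral vein; BP and heart rate were recorded continuously. Each iv challenge was given twice before test drug and once after. Challenge doses were epinephrine and norepinephrine 0.5–1.0 μg/kg, and isoproterenol and carbachol 0.25 μg/kg.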

Canis familiaris [12] = assay: Mean heart rate before administration at a dose of 10 mg/kg iv.; type: functional, Canis lupus familiaris
Canis familiaris [13] = assay: effect of compound at a dose of 10 mg/kg iv, on standard cardiovascular in anesthetized normotensive dogs after administration of epinephrine.; type: functional, Canis lupus familiaris, Heart; in short: as §2
Rattus norvegicus [14] = assay: Oral hypotensive activity in spontaneously hypertensive rats by using tail-cuff method measured as change in systolic BP at the dose of 30 mg/kg po.; type: functional, Blood
In short: (§3)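 Okamoto-Aoki strain spontaneously hypertensive rats. Compounds were suspended in distilled water with Tween 80 and given orally every day at 50, 30, 10 or 3 mg/kg. Systolic BP was measured by tail-cuff plethysmography on day 1 (predose and 2 h), day 3 (predose and 2 h) and day 5 (predose, 2 and 4 h). The screen used 4 rats; dose-response used 4–8 rats per dose.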

Canis familiaris [15] = assay: Hemodynamic effect in sinoaortic- deafferented hypertensive dog measured as heart rate after 5 min of 5 mg/kg dose; type: functional, Canis lupus familiaris
Canis familiaris [16] = assay: Hemodynamic effect in sinoaortic- deafferented hypertensive dog measured as mean arterial BP after 30 min of 5 mg/kg dose; type: functional, Canis lupus familiaris
Canis familiaris [17] = assay: Hemodynamic effect in sinoaortic- deafferented hypertensive dog measured as left ventricular pressure after 5 min of 10 mg/kg
Canis familiaris [18] = assay: effect of compound at a dose of 10 mg/kg iv, on standard cardiovascular in anesthetized normotensive dogs before administration of tyramine.; type: functional, Canis lupus familiaris, Heart
Rattus norvegicus [19] = species on record: Rattus norvegicus; assay: Oral hypotensive activity in spontaneously hypertensive rats by using tail-cuff method measured as the initial BP; type: functional, Blood; in short: as §3
Canis familiaris [20] = assay: Mean heart rate after administration at a dose of 10 mg/kg iv.; type: functional, Canis lupus familiaris
Rattus norvegicus [21] = assay: Oral hypotensive activity in spontaneously hypertensive rats by using tail-cuff method measured as change in systolic BP at the dose of 50 mg/kg po.; type: functional, Blood; in short: as §3
Canis familiaris [22] = assay: Hemodynamic effect in sinoaortic- deafferented hypertensive dog measured as left ventricular pressure after 60 min of 10 mg/kg
Canis familiaris [23] = assay: effect of compound at a dose of 10 mg/kg iv, on standard cardiovascular in anesthetized normotensive dogs before administration of epinephrine.; type: functional, Canis lupus familiaris, Heart; in short: as §2
Rattus norvegicus [24] = species on record: Rattus norvegicus; assay: Hypotensive activity in renal hypertensive rats by using tail-cuff method measured as BP on day/h postdrug; type: functional, Blood
In short: (§4)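 Renal hypertension made in male Sprague-Dawley rats (Grollman modification). Under pentobarbital (50 mg/kg ip), the right kidney was removed and silk sutures tied around both poles of the left kidney to constrict it. After 3 weeks, rats with systolic BP >150 mmHg were used. Compound given po daily to 4 rats. Systolic BP by tail-cuff plethysmography at the listed day/hour after dosing.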

Rattus norvegicus [25] = species on record: Rattus norvegicus; assay: Oral hypotensive activity in spontaneously hypertensive rats by using tail-cuff method measured as change in systolic BP; type: functional, Blood
In short: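 Okamoto-Aoki spontaneously hypertensive rats. Compound suspended in distilled water with Tween 80, given po daily, screening dose 50 mg/kg, dose-response at 50, 30, 10 or 3 mg/kg unless stated. Systolic BP by tail-cuff plethysmography on day 1 predose and 2 h, day 3 predose and 2 h, and day 5 predose, 2 and 4 h. Reported as peak decrease on day 3 (or day 5) at 2 h ± SEM. n = 4 in screen, 4–8 per dose.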

Rattus norvegicus [26] = species on record: Rattus norvegicus; assay: hypotensive activity in renal hypertensive rats by using tail-cuff method measured as BP on day/h postdrug; type: functional, Blood; in short: as §1
Canis familiaris [27] = assay: effect of compound at a dose of 10 mg/kg iv, on standard cardiovascular in anesthetized normotensive dogs after administration of tyramine.; type: functional, Canis lupus familiaris, Heart
Canis familiaris [28] = assay: effect of compound at a dose of 10 mg/kg iv, on standard cardiovascular in anesthetized normotensive dogs after administration of norepinephrine.; type: functional, Canis lupus familiaris, Heart; in short: as §2
Canis familiaris [29] = assay: Hemodynamic effect in sinoaortic- deafferented hypertensive dog measured as mean arterial BP after 0 min of 5 mg/kg dose; type: functional, Canis lupus familiaris
Canis familiaris [30] = assay: Hemodynamic effect in sinoaortic- deafferented hypertensive dog measured as left ventricular pressure after 0 min of 10 mg/kg
Canis familiaris [31] = assay: effect of compound at a dose of 10 mg/kg iv, on standard cardiovascular in anesthetized normotensive dogs before administration of isoproterenol.; type: functional, Canis lupus familiaris, Heart; in short: as §2
Canis familiaris [32] = assay: effect of compound at a dose of 10 mg/kg iv, on standard cardiovascular in anesthetized normotensive dogs after administration of carbachol.; type: functional, Canis lupus familiaris, Heart; in short: as §2
Canis familiaris [33] = assay: effect of compound at a dose of 10 mg/kg iv, on standard cardiovascular in anesthetized normotensive dogs after administration of isoproterenol.; type: functional, Canis lupus familiaris, Heart; in short: as §2
Rattus norvegicus [34] = species on record: Rattus norvegicus; assay: Hypotensive activity in renal hypertensive rats by using tail-cuff method measured as change in BP on day/h postdrug; type: functional, Blood; in short: as §4
Canis familiaris [35] = assay: effect of compound at a dose of 10 mg/kg iv, on standard cardiovascular in anesthetized normotensive dogs before administration of carbachol.; type: functional, Canis lupus familiaris, Heart; in short: as §2
Canis familiaris [36] = assay: Hemodynamic effect in sinoaortic- deafferented hypertensive dog measured as cardiac output after 30 min of 10 mg/kg
Canis familiaris [37] = assay: Hemodynamic effect in sinoaortic- deafferented hypertensive dog measured as heart rate after 30 min of 5 mg/kg dose; type: functional, Canis lupus familiaris
Canis familiaris [38] = assay: Hemodynamic effect in sinoaortic- deafferented hypertensive dog measured as heart rate after 60 min of 5 mg/kg dose; type: functional, Canis lupus familiaris
Rattus norvegicus [39] = assay: Oral hypotensive activity in spontaneously hypertensive rats by using tail-cuff method measured as change in systolic BP at the dose of 10 mg/kg po.; type: functional, Blood
In short: (§5)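 SHR of the Okamoto-Aoki strain, dosed orally every day with compound suspended in distilled water with Tween 80. Systolic pressure was taken by tail-cuff plethysmography on day 1 (predose, 2 h), day 3 (predose, 2 h) and day 5 (predose, 2 and 4 h). Initial BP is the pretreatment systolic pressure, with 4–8 rats per dose in the dose-response screen.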

Rattus norvegicus [40] = assay: Oral hypotensive activity in spontaneously hypertensive rats by using tail-cuff method measured as change in systolic BP at the dose of 25 mg/kg po.; type: functional, Blood; in short: as §5

`CCN1CCC2(CC1)Oc1ccccc1C2n1cccc1` (stereo not drawn) was tested, and the BP (Canis familiaris [1]) was 132.7 mmHg, the BP (Canis familiaris [2]) was 103 mmHg and the Cardiac output (Canis familiaris [3]) was 1600 mL/min. For the same compound, the dP/dt (Canis familiaris [4]) was 21.2 1/Pmax, the BP (Canis familiaris [5]) was 106.3 mmHg and the Cardiac output (Canis familiaris [6]) was 2120 mL/min. It also gave a BP (Rattus norvegicus [7]) of 162 mmHg, a Cardiac output (Canis familiaris [8]) of 1600 mL/min and a Rate (Canis familiaris [9]) of 170 beats min-1. The BP (Canis familiaris [10]) was 121 mmHg, the BP (Canis familiaris [11]) was 56.7 mmHg and the Rate (Canis familiaris [12]) was 167 beats min-1. For the same compound, the BP (Canis familiaris [13]) was 59.7 mmHg, the BP (Rattus norvegicus [14]) was 187 mmHg and the Delta blood pressure (Rattus norvegicus [14]) was 71 mmHg. For the same compound, the Rate (Canis familiaris [15]) was 134 beats min-1, the BP (Canis familiaris [16]) was 98 mmHg and the dP/dt (Canis familiaris [17]) was 20.3 1/Pmax. The BP (Canis familiaris [18]) was 64.3 mmHg, the BP (Rattus norvegicus [19]) was 180 mmHg and 214 mmHg and the Rate (Canis familiaris [20]) was 126 beats min-1. The BP (Rattus norvegicus [21]) was 187 mmHg, the Delta blood pressure (Rattus norvegicus [21]) was 71 mmHg and the dP/dt (Canis familiaris [22]) was 25.6 1/Pmax. The BP (Canis familiaris [23]) was 44.8 mmHg, the BP (Rattus norvegicus [24]) was 110 mmHg and the Delta blood pressure (Rattus norvegicus [25]) was 27 mmHg and 38 mmHg. For the same compound, the BP (Rattus norvegicus [26]) was 131 mmHg and 113 mmHg and 116 mmHg and 129 mmHg, the BP (Canis familiaris [27]) was 84.3 mmHg and the BP (Canis familiaris [28]) was 66 mmHg. For the same compound, the BP (Canis familiaris [29]) was 165 mmHg, the dP/dt (Canis familiaris [30]) was 27.2 1/Pmax and the BP (Canis familiaris [31]) was -34.3 mmHg. For the same compound, the BP (Canis familiaris [32]) was -37 mmHg, the BP (Canis familiaris [33]) was -39.3 mmHg and the Delta blood pressure (Rattus norvegicus [34]) was 31 mmHg and 52 mmHg and 49 mmHg and 46 mmHg and 33 mmHg. It also gave a BP (Canis familiaris [35]) of -52 mmHg, a Cardiac output (Canis familiaris [36]) of 1530 mL/min and a Rate (Canis familiaris [37]) of 126 beats min-1. For the same compound, the Rate (Canis familiaris [38]) was 132 beats min-1.
With `O=C(CCCN1CCC2(CC1)Oc1ccccc1C2n1cccc1)c1ccc(F)cc1` (stereo not drawn) the BP (Rattus norvegicus [19]) was 199 mmHg and the Delta blood pressure (Rattus norvegicus [25]) was 37 mmHg.
Compound `CCCN1CCC2(CC1)Oc1ccccc1C2n1cccc1` (stereo not drawn) has a BP (Rattus norvegicus [19]) of 177 mmHg and a Delta blood pressure (Rattus norvegicus [25]) of 14 mmHg.
Compound `N/C(=N\O)N1CCC2(CC1)Oc1ccccc1C2n1cccc1` (stereo not drawn) has a BP (Rattus norvegicus [19]) of 209 mmHg and a Delta blood pressure (Rattus norvegicus [25]) of 24 mmHg.
For `c1ccc2c(c1)OC1(CCNCC1)C2n1cccc1` (stereo not drawn), the BP (Rattus norvegicus [21]) was 189 mmHg, the Delta blood pressure (Rattus norvegicus [21]) was 43 mmHg and the BP (Rattus norvegicus [39]) was 198 mmHg. The Delta blood pressure (Rattus norvegicus [39]) was 33 mmHg, the BP (Rattus norvegicus [40]) was 200 mmHg and the Delta blood pressure (Rattus norvegicus [40]) was 49 mmHg.
In the case of `c1ccc(CCN2CCC3(CC2)Oc2ccccc2C3n2cccc2)cc1` (stereo not drawn), the BP (Rattus norvegicus [19]) is reported as 203 mmHg and 180 mmHg and 176 mmHg.
